Experimental data: ChEMBL document CHEMBL3865827, “A novel class of ethacrynic acid derivatives as promising drug-like potent generation of anticancer agents with established mechanism of action” (Eur J Med Chem, 2016)
The source made the active and inactive calls. No cut-off for these calls is given here.

What was measured:
[1] = Antiproliferative activity against human KB cells after 24 to 72 hrs by MTS assay; type: functional, cell-based
How it was run: (§1)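 Cells plated, then dosed 24 h later with compounds in DMSO (1% final; controls DMSO alone), exposed 24 or 72 h. Proliferation inhibition measured as previously reported (MTS/NADH reagent). IC50 from duplicate experiments over 0.5 nM–100 µM. KB grown in D-MEM with 10% fetal calf serum, penicillin, streptomycin, fungizone, 5% CO2; other lines in complete RPMI. EPC are quiescent Cyprinus carpio endothelial progenitor cells.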

[2] = Antiproliferative activity against human HL60 cells after 24 to 72 hrs by MTS assay; type: functional, cell-based; settings: HL-60; how it was run: as §1
[3] = Antiproliferative activity against human MCF7 cells after 24 to 72 hrs by MTS assay; type: functional, cell-based
[4] = Antiproliferative activity against human HCT116 cells after 24 to 72 hrs by MTS assay; type: functional, cell-based; settings: HCT-116
[5] = Antiproliferative activity against human PC3 cells after 24 to 72 hrs by MTS assay; type: functional, cell-based; settings: PC-3
[6] = Antiproliferative activity against human SKOV3 cells after 24 to 72 hrs by MTS assay; type: functional, cell-based; settings: SK-OV-3
[7] = Antiproliferative activity against human OVCAR8 cells after 24 to 72 hrs by MTS assay; type: functional, cell-based; settings: OVCAR-8
[8] = Cytotoxicity against human HL60 cells assessed as reduction in cell viability after 24 hrs by MTS assay; type: functional, cell-based; settings: HL-60, 24 h
HL-60 [9] = test: Induction of apoptosis in human HL60 cells assessed as necrotic/late apoptotic cells at 10 uM after 24 hrs by Annexin V/7AAD-dual staining based FACS analysis (reference value: 0.6 %); type: functional
How it was run: (§2)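 HL60 cells treated 24 h with EA (10 or 50 µM) or derivatives (5 µM); controls vehicle only. Annexin V/7-AAD staining, flow cytometry; cells classed as dead, necrotic/late apoptotic, intact or early apoptotic, as percentages.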

KB [10] = test: Induction of necrosis in human KB cells assessed as increase in LDH release at 50 uM after 24 to 48 hrs by fluorescence assay; type: functional, cell-based
HCT-116 = test: Induction of necrosis in human HCT116 cells assessed as increase in LDH release 50 uM after 24 to 48 hrs by fluorescence assay; type: functional, cell-based
MRC5 = test: Induction of necrosis in human MRC5 SV2 cells assessed as increase in LDH release at 50 uM after 24 to 48 hrs by fluorescence assay; type: functional, cell-based
HL-60 [11] = test: Induction of apoptosis in human HL60 cells assessed as dead cells at 10 uM after 24 hrs by Annexin V/7AAD-dual staining based FACS analysis (reference value: 0.1 %); type: functional
HL-60 [12] = test: Induction of apoptosis in human HL60 cells assessed as dead cells at 50 uM after 24 hrs by Annexin V/7AAD-dual staining based FACS analysis (reference value: 0.1 %); type: functional
HL-60 [13] = test: Induction of apoptosis in human HL60 cells assessed as necrotic/late apoptotic cells at 50 uM after 24 hrs by Annexin V/7AAD-dual staining based FACS analysis (reference value: 0.6 %); type: functional; how it was run: as §2
HL-60 [14] = test: Induction of apoptosis in human HL60 cells assessed as intact cells at 10 uM after 24 hrs by Annexin V/7AAD-dual staining based FACS analysis (reference value: 91.6 %); type: functional; how it was run: as §2
HL-60 [15] = test: Induction of apoptosis in human HL60 cells assessed as intact cells at 50 uM after 24 hrs by Annexin V/7AAD-dual staining based FACS analysis (reference value: 91.6 %); type: functional; how it was run: as §2
HL-60 [16] = test: Induction of apoptosis in human HL60 cells assessed as early apoptotic cells at 10 uM after 24 hrs by Annexin V/7AAD-dual staining based FACS analysis (reference value: 7.7 %); type: functional; how it was run: as §2
HL-60 [17] = test: Induction of apoptosis in human HL60 cells assessed as early apoptotic cells at 50 uM after 24 hrs by Annexin V/7AAD-dual staining based FACS analysis (reference value: 7.7 %); type: functional; how it was run: as §2
HL-60 [18] = test: Induction of apoptosis in human HL60 cells assessed as intact cells at 10 to 50 uM after 24 hrs by Annexin V/7AAD-dual staining based FACS analysis; type: functional, cell-based; how it was run: as §2
HL-60 [19] = test: Induction of apoptosis in human HL60 cells assessed as early apoptotic cells at 10 to 50 uM after 24 hrs by Annexin V/7AAD-dual staining based FACS analysis; type: functional, cell-based; how it was run: as §2
[20] = Cell cycle arrest in human HL60 cells assessed as accumulation at G0/G1 phase at 2.5 uM after 24 hrs by propidium iodide-staining based FACS analysis (reference value: 43.5 %); type: functional; settings: HL-60
How it was run: (§3)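 HL60 cells, 25,000 per well, exposed 24 and 48 h to 2.5 µM compounds; controls DMSO (1% final). Propidium iodide staining, flow cytometry; fractions in sub-G1, G0/G1, S and G2/M quantified.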

[21] = Cell cycle arrest in human HL60 cells assessed as accumulation at S phase at 2.5 uM after 24 hrs by propidium iodide-staining based FACS analysis (reference value: 48.9 %); type: functional; settings: HL-60; how it was run: as §3
[22] = Cell cycle arrest in human HL60 cells assessed as accumulation at G2/M phase at 2.5 uM after 24 hrs by propidium iodide-staining based FACS analysis (reference value: 5.1 %); type: functional; settings: HL-60; how it was run: as §3
[23] = Cell cycle arrest in human HL60 cells assessed as accumulation at sub G1 phase at 2.5 uM after 24 hrs by propidium iodide-staining based FACS analysis (reference value: 2.6 %); type: functional; settings: HL-60; how it was run: as §3
[24] = Cell cycle arrest in human HL60 cells assessed as accumulation at G0/G1 phase at 2.5 uM after 48 hrs by propidium iodide-staining based FACS analysis (reference value: 43.8 %); type: functional; settings: HL-60; how it was run: as §3
[25] = Cell cycle arrest in human HL60 cells assessed as accumulation at S phase at 2.5 uM after 48 hrs by propidium iodide-staining based FACS analysis (reference value: 52.6 %); type: functional; settings: HL-60; how it was run: as §3
[26] = Cell cycle arrest in human HL60 cells assessed as accumulation at G2/M phase at 2.5 uM after 48 hrs by propidium iodide-staining based FACS analysis (reference value: 2.2 %); type: functional; settings: HL-60; how it was run: as §3
[27] = Cell cycle arrest in human HL60 cells assessed as accumulation at sub G1 phase at 2.5 uM after 48 hrs by propidium iodide-staining based FACS analysis (reference value: 1.4 %); type: functional; settings: HL-60; how it was run: as §3
KB [28] = test: Selectivity index, ratio of IC50 for Cyprinus carpio EPC to IC50 for human KB cells
HL-60 [29] = test: Selectivity index, ratio of IC50 for Cyprinus carpio EPC to IC50 for human HL60 cells
[30] = Antiproliferative activity against Cyprinus carpio EPC after 24 to 72 hrs by MTS assay
HL-60 [31] = test: Antiproliferative activity against human HL60 cells at 50 uM after 24 hrs by viacount-reagent based FACS analysis
HL-60 [32] = test: Induction of apoptosis in human HL60 cells assessed as dead cells at 10 to 50 uM after 24 hrs by Annexin V/7AAD-dual staining based FACS analysis
HL-60 [33] = test: Induction of apoptosis in human HL60 cells assessed as necrotic/late apoptotic cells at 10 to 50 uM after 24 hrs by Annexin V/7AAD-dual staining based FACS analysis

C=C(CC)C(=O)c1ccc(OCC(=O)O)c(Cl)c1Cl [ETHACRYNIC ACID]
IC50 [1]: 11 µM | IC50 [2]: 46 µM | IC50 [3]: 41 µM | IC50 [4]: 75 µM | IC50 [5]: 75 µM | IC50 [6]: > 100 µM | IC50 [7]: 72 µM | IC50 [8]: 38 µM | Activity (HL-60 [9]): 0.9% | Activity (KB [10]): Active | Activity (HCT-116): Active | Activity (MRC5): Active | Activity (HL-60 [11]): 0.1% | Activity (HL-60 [12]): 0% | Activity (HL-60 [13]): 0.8% | Activity (HL-60 [14]): 87.8% | Activity (HL-60 [15]): 57.9% | Activity (HL-60 [16]): 11.2% | Activity (HL-60 [17]): 41.3% | Activity (HL-60 [18]): Active | Activity (HL-60 [19]): Active | Activity [20]: 45.4% | Activity [21]: 43.6% | Activity [22]: 8.3% | Activity [23]: 2.7% | Activity [24]: 41.5% | Activity [25]: 54.1% | Activity [26]: 1.3% | Activity [27]: 3.1% | Ratio IC50 (KB [28]): >9 | Ratio IC50 (HL-60 [29]): >2 | IC50 [30]: > 100 µM | Activity (HL-60 [31]): Active | Activity (HL-60 [32]): Active | Activity (HL-60 [33]): Active
